Data taken from ChEMBL document CHEMBL4308847, “Discovery, Structure-Activity Relationship, and Biological Characterization of a Novel Series of 6-((1 H-Pyrazolo[4,3- b]pyridin-3-yl)amino)-benzo[ d]isothiazole-3-carboxamides as Positive Allosteric Modulators of the Metabotropic Glutamate Receptor 4 (mGlu4)” (J Med Chem, 2018).

What was measured:
[1] = Fraction unbound in rat plasma after 4 hrs by equilibrium dialysis method; assay type: ADME, cell-free
[2] = Intrinsic clearance in rat liver microsomes at 1 uM preincubated for 5 mins followed by NADPH addition measured up to 45 mins by LC-MS/MS analysis; assay type: ADME, Microsome; conditions: read-out: CLH
How it was run: (§1)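 Intrinsic and predicted hepatic clearance derived from liver microsome incubations.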

[3] = Fraction unbound in human plasma after 4 hrs by equilibrium dialysis method; assay type: ADME, cell-free
[4] = Brain to plasma partition coefficient, Kp of the compound in rat administered as iv cassette dose; assay type: ADME, organism-based
How it was run: (§2)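 Cassette dosing in male Sprague-Dawley rats (~300 g, n = 1 per experiment), with carotid artery and jugular vein catheters. Animals acclimated about one week with food and water ad libitum. Plasma (ng/mL) and brain (ng/g) levels were measured and Kp calculated.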

[5] = target: T1, Metabotropic glutamate receptor 4 (Homo sapiens, UniProt Q14833); assay: Positive allosteric modulation of human mGlu4 receptor expressed in CHO cells co-expressing Gqi5 assessed as increase in glutamate-induced calcium mobilization preincubated for 142 secs followed by EC20 glutamate addition and subsequent EC80 glutamate addition after 147 secs by Fluo-4-AM dye based fluorescence assay; assay type: functional, cell-based
How it was run: (§3)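 CHO cells expressing human mGlu4 and Gqi5, plated at 30,000 cells/well and grown overnight at 37 °C, 5% CO2. Cells were loaded with 1 μM Fluo-4 AM for 45 min at 37 °C in HBSS/20 mM HEPES/2.5 mM probenecid. Compounds were run as 10-point, 1:3 dilution series. After 142 s, EC20 glutamate was added; 147 s later, EC80 glutamate. Fluorescence was normalized to the maximal glutamate response. EC50 and %Glu Max were fitted by four-parameter logistic, with maximum normalized to PHCCC.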

[6] = Drug uptake in rat brain administered as iv cassette dose; assay type: ADME, organism-based; conditions: in vivo; how it was run: as §2
[7] = Plasma concentration in rat administered as iv cassette dose; assay type: ADME, organism-based; conditions: in vivo; how it was run: as §2
[8] = target: T1, Metabotropic glutamate receptor 4; assay: Positive allosteric modulation of human mGlu4 receptor expressed in CHO cells co-expressing Gqi5 assessed as increase in glutamate-induced calcium mobilization preincubated for 142 secs followed by EC20 glutamate addition and measured after 147 secs by Fluo-4-AM dye based fluorescence assay relative to control; assay type: functional, cell-based; how it was run: as §3
[9] = Intrinsic clearance in human liver microsomes at 1 uM preincubated for 5 mins followed by NADPH addition measured up to 45 mins by LC-MS/MS analysis; assay type: ADME, Microsome; conditions: read-out: CLH; how it was run: as §1
[10] = MRT in rat administered as iv cassette dose; assay type: ADME, organism-based; conditions: in vivo
How it was run: (§4)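 IV cassette in male Sprague-Dawley rats (~300 g, n = 1 per experiment), cannulated in carotid artery and jugular vein and acclimated about one week. Plasma clearance, Vss, t1/2 and MRT were derived.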

[11] = target: Metabotropic glutamate receptor 4 (Rattus norvegicus, UniProt P31423); assay: Positive allosteric modulation of rat mGlu4 receptor expressed in HEK cells co-expressing GIRK1/2 assessed as increase in glutamate-induced thallium flux preincubated for 140 secs followed by glutamate addition and measured after 2.5 mins by FluoZin-2-AM dye based fluorescence assay; assay type: cell-based
How it was run: (§5)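 HEK cells co-expressing rat mGlu4 and GIRK1/2 were loaded for 1 h at room temperature with FluoZin-2 AM (330 nM final) in HBSS/20 mM HEPES pH 7.4. Compound was incubated 140 s, then thallium buffer with or without agonist was added. Reading continued for 2.5 min at room temperature. Potency was fitted by four-parameter logistic.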

[12] = target: T2, AhR (read out as CYP1A2 induction) (Homo sapiens, UniProt P35869); assay: Activation of AhR (unknown origin) assessed as CYP1A2 induction relative to control; assay type: ADME
T2 sequence (P35869 whole entry): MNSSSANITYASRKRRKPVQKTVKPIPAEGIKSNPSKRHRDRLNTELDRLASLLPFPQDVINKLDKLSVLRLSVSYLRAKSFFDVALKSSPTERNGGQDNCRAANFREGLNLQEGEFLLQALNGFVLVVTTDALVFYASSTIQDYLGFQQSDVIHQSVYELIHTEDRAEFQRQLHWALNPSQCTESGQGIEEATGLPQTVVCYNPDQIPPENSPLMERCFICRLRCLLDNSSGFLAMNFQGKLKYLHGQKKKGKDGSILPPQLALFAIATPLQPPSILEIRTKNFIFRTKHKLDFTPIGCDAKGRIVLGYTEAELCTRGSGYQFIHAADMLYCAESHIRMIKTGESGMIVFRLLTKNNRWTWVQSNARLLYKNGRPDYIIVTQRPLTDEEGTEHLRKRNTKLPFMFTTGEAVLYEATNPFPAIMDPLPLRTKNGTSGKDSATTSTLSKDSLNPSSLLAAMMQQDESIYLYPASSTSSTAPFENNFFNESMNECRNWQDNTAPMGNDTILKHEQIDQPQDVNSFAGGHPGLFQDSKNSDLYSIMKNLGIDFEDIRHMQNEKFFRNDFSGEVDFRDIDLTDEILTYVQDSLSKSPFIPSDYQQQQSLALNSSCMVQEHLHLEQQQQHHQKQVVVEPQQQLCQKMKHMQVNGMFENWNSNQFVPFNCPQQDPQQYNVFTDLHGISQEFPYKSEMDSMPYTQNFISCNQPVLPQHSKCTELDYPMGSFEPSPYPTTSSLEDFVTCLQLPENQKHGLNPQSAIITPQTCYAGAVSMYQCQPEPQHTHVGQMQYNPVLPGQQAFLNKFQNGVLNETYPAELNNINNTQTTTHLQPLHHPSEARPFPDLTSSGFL

[13] = Half life in rat administered as iv cassette dose; assay type: ADME, organism-based; conditions: in vivo; how it was run: as §4
[14] = Volume of distribution at steady state in rat administered as iv cassette dose; assay type: ADME, organism-based; conditions: in vivo, read-out: Vdss; how it was run: as §4
Cytochrome P450 1A2 = target: T3, Cytochrome P450 1A2 (Homo sapiens, UniProt P05177); assay: Inhibition of CYP1A2 in human liver microsomes using phenacetin as substrate preincubated for 15 mins followed by substrate addition and measured after 8 mins by LC-MS/MS analysis; assay type: ADME
T3 sequence (P05177 whole entry): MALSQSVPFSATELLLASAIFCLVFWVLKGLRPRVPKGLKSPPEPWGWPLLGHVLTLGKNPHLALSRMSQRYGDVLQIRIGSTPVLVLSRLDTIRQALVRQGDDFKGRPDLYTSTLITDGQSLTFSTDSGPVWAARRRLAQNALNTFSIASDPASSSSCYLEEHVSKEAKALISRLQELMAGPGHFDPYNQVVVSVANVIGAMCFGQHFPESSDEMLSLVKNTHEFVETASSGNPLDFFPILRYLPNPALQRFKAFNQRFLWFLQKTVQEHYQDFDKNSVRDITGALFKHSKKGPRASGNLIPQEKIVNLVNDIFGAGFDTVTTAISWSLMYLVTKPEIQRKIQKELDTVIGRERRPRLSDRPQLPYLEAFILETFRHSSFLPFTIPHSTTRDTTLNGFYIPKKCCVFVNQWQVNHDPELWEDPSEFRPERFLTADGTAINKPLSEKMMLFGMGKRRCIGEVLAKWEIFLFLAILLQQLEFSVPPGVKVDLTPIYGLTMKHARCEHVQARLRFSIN
How it was run: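 IC50 for CYP1A2 inhibition determined in human liver microsomes using specific probe substrate-metabolite pairs.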

[15] = Clearance in rat administered as iv cassette dose; assay type: ADME, organism-based; conditions: in vivo; how it was run: as §4
[16] = target: Metabotropic glutamate receptor 4 (Rattus norvegicus) (UniProt P31423); assay: Positive allosteric modulation of rat mGlu4 receptor expressed in HEK cells co-expressing GIRK1/2 assessed as increase in glutamate-induced thallium flux preincubated for 140 secs followed by glutamate addition and measured after 2.5 mins by FluoZin-2-AM dye based fluorescence assay relative to control; assay type: cell-based; how it was run: as §5
Metabotropic glutamate receptor 4 (Rattus norvegicus), sequence (P31423 whole entry): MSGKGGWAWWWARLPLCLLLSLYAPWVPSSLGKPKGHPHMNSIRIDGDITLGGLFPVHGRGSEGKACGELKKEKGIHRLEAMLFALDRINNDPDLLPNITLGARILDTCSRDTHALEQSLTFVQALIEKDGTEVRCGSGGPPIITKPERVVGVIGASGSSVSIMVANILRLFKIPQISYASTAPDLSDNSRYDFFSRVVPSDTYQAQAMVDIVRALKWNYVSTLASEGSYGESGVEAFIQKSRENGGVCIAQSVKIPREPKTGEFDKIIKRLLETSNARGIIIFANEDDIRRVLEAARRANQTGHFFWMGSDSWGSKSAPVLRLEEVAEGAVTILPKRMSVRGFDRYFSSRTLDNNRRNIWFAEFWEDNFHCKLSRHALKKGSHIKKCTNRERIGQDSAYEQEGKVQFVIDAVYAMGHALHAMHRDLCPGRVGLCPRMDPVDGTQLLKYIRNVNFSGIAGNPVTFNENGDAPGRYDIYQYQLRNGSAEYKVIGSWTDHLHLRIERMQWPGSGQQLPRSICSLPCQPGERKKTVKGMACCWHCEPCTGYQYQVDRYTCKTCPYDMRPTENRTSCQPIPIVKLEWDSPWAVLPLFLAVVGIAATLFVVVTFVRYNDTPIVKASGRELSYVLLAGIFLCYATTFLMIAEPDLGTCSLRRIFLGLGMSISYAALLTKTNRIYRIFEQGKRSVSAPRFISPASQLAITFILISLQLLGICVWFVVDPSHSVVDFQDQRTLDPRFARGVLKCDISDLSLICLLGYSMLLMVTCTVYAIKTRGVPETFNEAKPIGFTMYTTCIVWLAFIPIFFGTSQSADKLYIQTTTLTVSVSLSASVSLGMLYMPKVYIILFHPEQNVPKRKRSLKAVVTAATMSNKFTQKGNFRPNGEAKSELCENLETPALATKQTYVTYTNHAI

Metabotropic glutamate receptor 4 (Rattus norvegicus, UniProt P31423), sequence (P31423 whole entry): as above
T1 sequence (Q14833 whole entry): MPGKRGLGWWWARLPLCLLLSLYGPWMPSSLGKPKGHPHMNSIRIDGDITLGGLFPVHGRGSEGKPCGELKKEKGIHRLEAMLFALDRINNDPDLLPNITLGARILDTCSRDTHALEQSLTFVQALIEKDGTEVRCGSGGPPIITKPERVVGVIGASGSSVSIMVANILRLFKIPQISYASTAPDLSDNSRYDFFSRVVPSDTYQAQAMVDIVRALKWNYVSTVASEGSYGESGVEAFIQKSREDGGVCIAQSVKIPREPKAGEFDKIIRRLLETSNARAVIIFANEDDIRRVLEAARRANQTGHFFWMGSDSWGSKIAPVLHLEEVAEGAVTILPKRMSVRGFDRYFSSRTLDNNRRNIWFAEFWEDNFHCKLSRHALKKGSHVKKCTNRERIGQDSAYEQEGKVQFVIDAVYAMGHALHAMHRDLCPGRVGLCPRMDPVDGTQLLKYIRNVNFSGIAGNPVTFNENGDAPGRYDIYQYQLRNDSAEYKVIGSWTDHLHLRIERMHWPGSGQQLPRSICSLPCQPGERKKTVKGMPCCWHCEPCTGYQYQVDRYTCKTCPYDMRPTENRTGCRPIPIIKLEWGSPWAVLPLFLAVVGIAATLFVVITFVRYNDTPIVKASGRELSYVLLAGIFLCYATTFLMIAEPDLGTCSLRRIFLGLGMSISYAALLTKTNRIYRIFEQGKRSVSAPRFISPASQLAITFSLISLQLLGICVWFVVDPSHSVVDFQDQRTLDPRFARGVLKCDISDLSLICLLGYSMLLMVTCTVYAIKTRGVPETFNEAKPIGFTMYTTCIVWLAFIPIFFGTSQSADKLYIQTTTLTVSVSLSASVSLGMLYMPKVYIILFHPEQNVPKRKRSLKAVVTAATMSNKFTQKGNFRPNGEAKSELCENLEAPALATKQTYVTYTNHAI

Compound	fraction unbound at 4 h [1]	CLint scaled at 1 µM [2] [mL/min/kg]	fraction unbound at 4 h [3]	Kp ([4]; brain, BLD = below limit of detection)	EC50 [5] [nM]	Drug uptake ([6]; BLD = below limit of detection)	Cp [7] [ng/mL]	%max [8] [%]	CLint scaled at 1 µM [9] [mL/min/kg]	MRT [10] [min]	EC50 [11] [nM]	Emax [12] [%]	half-life [13] [min]	Vd [14] [L/kg]	IC50 (Cytochrome P450 1A2) [nM]	clearance [15] [mL/min/kg]	%max [16] [%]	Kp ([4]; brain and plasma, read-out: Kp)	Drug uptake [6] [ng/g]
CN(C(=O)c1nsc2cc(Nc3n[nH]c4cccnc34)ccc12)C1CC(F)(F)C1	< 0.001	2940	0.006	Bld	68.1	Bld	511	76.7	298										
Cc1noc2c(F)cc(Nc3n[nH]c4ncccc34)cc12	0.033	110	0.028		122			74.7	50.2	38	169	> 50	34.7	1.2	< 100	30.5	114		
Cc1noc2ccc(Nc3n[nH]c4ncccc34)cc12	0.079	30.1	0.066		227			81.9	81.4	60.6	209	> 50	107	2.5	700	38	108		
Cc1noc2c(F)cc(Nc3n[nH]c4cccnc34)cc12	0.05	66.4	0.029		274			77.7	31.1	38.4	53	> 50	31.2	3.1	< 100	81.1	114		
Cc1noc2ccc(Nc3n[nH]c4cc(F)cnc34)cc12	0.076	33.4	0.054		1570			80.6	24.2	31.6	123	> 50	54.8	2	< 100	64.6	111		
Cc1noc2ccc(Nc3n[nH]c4nccnc34)cc12	0.064	3	0.066		137			85.4	114	37.2	65	> 50	28.6	0.9	200	24.3	127		
c1cnc2c(Nc3ccc4c(C5CCCC5)noc4c3)n[nH]c2n1	0.008	281	0.013		514		117	85.5	42.3		518		45.9		3000	23.2	102	1.2	145
O=C(c1nsc2cc(Nc3n[nH]c4cccnc34)ccc12)N1CCC(F)(F)CC1	0.029	393	0.021		52.4		249	71	54		139				> 30000		103	0.14	35.5
O=C(NC1CC(F)(F)C1)c1nsc2cc(Nc3n[nH]c4nccnc34)ccc12	0.007	8.3	0.004		26		690	68.1	2.6		82.2				> 30000		86.6	0.08	55.6
